Results: ChEMBL document CHEMBL3627607, “A Novel Pyrazolopyridine with in Vivo Activity in Plasmodium berghei- and Plasmodium falciparum-Infected Mouse Models from Structure-Activity Relationship Studies around the Core of Recently Identified Antimalarial Imidazopyridazines” (J Med Chem, 2015)
Calls of active or inactive are those of the source. No cut-off for these calls is given here.

Legend:
[1] = test system: Plasmodium falciparum; experiment: Antiplasmodial activity against drug sensitive Plasmodium falciparum NF54 infected in human erythrocytes after 48 hrs by [3H]-hypoxanthine incorporation assay; type: functional, organism-based
[2] = Metabolic stability of the compound in mouse liver microsomes assessed as compound remaining at 0.1 uM after 30 mins by LC-MS/MS analysis; type: ADME; settings: 0.5 h
[3] = test system: Plasmodium falciparum; experiment: Antiplasmodial activity against multidrug resistant Plasmodium falciparum K1 infected in human erythrocytes after 48 hrs by [3H]-hypoxanthine incorporation assay; type: functional, organism-based
[4] = test system: Liver microsome; experiment: Metabolic stability of the compound in rat liver microsomes assessed as compound remaining at 0.1 uM after 30 mins by LC-MS/MS analysis; type: ADME; settings: 0.5 h
[5] = test system: Liver microsome; experiment: Metabolic stability of the compound in human liver microsomes assessed as compound remaining at 0.1 uM after 30 mins by LC-MS/MS analysis; type: ADME; settings: 0.5 h
[6] = test system: Plasmodium berghei; experiment: Antiplasmodial activity against Plasmodium berghei ANKA expressing GFP infected in mouse assessed as reduction of parasitemia level at 50 mg/kg, po qd for 4 days measured on day 4 post last dose by flow cytometric analysis relative to control; type: functional; set-up: scale not given: the % may be the effect or the level left
How it was run: (§1)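 Mice (n = 3) infected with GFP-transfected P. berghei ANKA. Test agents were suspended in HPMC vehicle (0.5% w/v hydroxypropylmethylcellulose, 0.5% v/v benzyl alcohol, 0.4% v/v Tween 80, 0.9% w/v NaCl in water). Dosed orally at 4, 24, 48 and 72 h post-infection. Parasitemia read by flow cytometry on day 4 (96 h), detection limit 0.1%. Activity = control-minus-treated mean % parasitemia, relative to control.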

[7] = test system: Plasmodium berghei; experiment: Antiplasmodial activity against Plasmodium berghei ANKA expressing GFP infected in mouse assessed as means survival days at 50 mg/kg, po qd for 4 days; type: functional
How it was run: (§2)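 Mice (n = 3) infected with GFP-transfected P. berghei ANKA. Compounds dissolved or suspended in HPMC vehicle (0.5% w/v hydroxypropylmethylcellulose, 0.5% v/v benzyl alcohol, 0.4% v/v Tween 80, 0.9% w/v NaCl in water). Dosed orally 4, 24, 48 and 72 h after infection. Parasitemia read by flow cytometry (detection limit 0.1%). Survival recorded as mean survival time in days.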

[8] = test system: Plasmodium berghei; experiment: Antiplasmodial activity against Plasmodium berghei ANKA expressing GFP infected in mouse assessed as reduction of parasitemia level at 10 mg/kg, po qd for 4 days measured on day 4 post last dose by flow cytometric analysis relative to control; type: functional; set-up: scale not given: the % may be the effect or the level left; how it was run: as §1
[9] = test system: Plasmodium berghei; experiment: Antiplasmodial activity against Plasmodium berghei ANKA expressing GFP infected in mouse assessed as means survival days at 10 mg/kg, po qd for 4 days; type: functional; how it was run: as §2
[10] = test system: Plasmodium berghei; experiment: Antiplasmodial activity against Plasmodium berghei ANKA expressing GFP infected in mouse assessed as reduction of parasitemia level at 3 mg/kg, po qd for 4 days measured on day 4 post last dose by flow cytometric analysis relative to control; type: functional; set-up: scale not given: the % may be the effect or the level left; how it was run: as §1
[11] = test system: Plasmodium berghei; experiment: Antiplasmodial activity against Plasmodium berghei ANKA expressing GFP infected in mouse assessed as mouse cured from disease at 50 mg/kg, po qd for 4 days; type: functional, organism-based
[12] = test system: Plasmodium berghei; experiment: Antiplasmodial activity against Plasmodium berghei ANKA expressing GFP infected in mouse assessed as means survival days at 3 mg/kg, po qd for 4 days; type: functional; how it was run: as §2
[13] = test system: Plasmodium berghei; experiment: Antiplasmodial activity against Plasmodium berghei ANKA expressing GFP infected in mouse assessed as means survival days at 30 mg/kg, po qd for 4 days; type: functional
[14] = test system: Plasmodium berghei; experiment: Antiplasmodial activity against Plasmodium berghei ANKA expressing GFP infected in mouse assessed as reduction of parasitemia level at 30 mg/kg, po qd for 4 days; type: functional; set-up: scale not given: the % may be the effect or the level left
[15] = test system: Plasmodium falciparum; experiment: Antiplasmodial activity against Plasmodium falciparum 3D7 infected in po dosed non-myelodepleted NOD-SCID IL2Rgammanull mouse engrafted with human erythrocytes assessed as reduction of parasitemia level administered qd for 4 days; type: functional; settings: 3D7, po, 96 h
How it was run: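 P. falciparum-infected engrafted NSG mice were dosed orally once daily for four consecutive days. Blood parasitemia was monitored, and a 90% effective dose was derived along with the blood exposure at that dose.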

[16] = Solubility of the compound in 0.01M HCl at pH 2 by Nephelometric analysis; type: physicochemical; settings: buffer
[17] = Selectivity index, ratio of IC50 for African green monkey VERO cells to IC50 for Plasmodium falciparum NF54; type: toxicity, cell-based; settings: read-out: Ratio IC50
[18] = Drug level in mouse blood at 50 mg/kg, po after 1 hr; type: ADME, organism-based; settings: read-out: Drug uptake
How it was run: (§3)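 Snapshot whole-blood levels of parent and its sulfone metabolite at 1, 4 and 24 h after the first 50 mg/kg oral dose. Samples came from the P. berghei-infected efficacy mice, dosed in HPMC suspension vehicle.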

[19] = Selectivity index, ratio of IC50 for African green monkey VERO cells to IC50 for multidrug resistant Plasmodium falciparum K1; type: toxicity, cell-based; settings: read-out: Ratio IC50
[20] = Selectivity index, ratio of IC50 for CHO cells to IC50 for Plasmodium falciparum NF54; type: toxicity, cell-based; settings: hamster, read-out: Ratio IC50
[21] = Drug level in mouse blood at 50 mg/kg, po after 4 hrs; type: ADME, organism-based; settings: read-out: Drug uptake; how it was run: as §3
[22] = test system: Blood; experiment: (§4) Drug level in mouse blood at 50 mg/kg, po after 24 hrs; type: ADME, organism-based; settings: in vivo, 24 h, BLD = below limit of detection; how it was run: as §3
[23] = Selectivity index, ratio of IC50 for CHO cells to IC50 for multidrug resistant Plasmodium falciparum K1; type: toxicity, cell-based; settings: hamster, read-out: Ratio IC50
[24] = Half life in rat at 20 mg/kg, po; type: ADME, organism-based; settings: in vivo
[25] = Volume of distribution in rat at 5 mg/kg, iv; type: ADME, organism-based; settings: in vivo
[26] = Half life in rat at 5 mg/kg, iv; type: ADME, organism-based; settings: in vivo
[27] = Oral bioavailability in rat at 20 mg/kg; type: ADME, organism-based; settings: in vivo
[28] = Plasma clearance in rat at 5 mg/kg, iv; type: ADME, organism-based
[29] = test system: Plasmodium berghei; experiment: Antiplasmodial activity against sporozoite stage of Plasmodium berghei expressing luciferase infected in human HepG2-A16-CD81EGFP cells preincubated with cells for 18 hrs followed by protozoal infection measured after 48 hrs by bioluminescence assay; type: functional, organism-based
How it was run: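 HepG2 cells were pretreated 18 h with compound, then infected with freshly dissected luciferase-expressing P. berghei sporozoites. After a further 48 h with compound, viability of exoerythrocytic forms and of HepG2 host cells was read by bioluminescence.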

[30] = as §4; type: ADME, organism-based; settings: blood, read-out: Drug uptake; how it was run: as §3
[31] = target: Voltage-gated inwardly rectifying potassium channel KCNH2 (Homo sapiens, UniProt Q12809); experiment: Inhibition of human ERG potassium channel by ionworks patch-clamp electrophysiology assay
Chain of Voltage-gated inwardly rectifying potassium channel KCNH2 (Q12809 whole entry): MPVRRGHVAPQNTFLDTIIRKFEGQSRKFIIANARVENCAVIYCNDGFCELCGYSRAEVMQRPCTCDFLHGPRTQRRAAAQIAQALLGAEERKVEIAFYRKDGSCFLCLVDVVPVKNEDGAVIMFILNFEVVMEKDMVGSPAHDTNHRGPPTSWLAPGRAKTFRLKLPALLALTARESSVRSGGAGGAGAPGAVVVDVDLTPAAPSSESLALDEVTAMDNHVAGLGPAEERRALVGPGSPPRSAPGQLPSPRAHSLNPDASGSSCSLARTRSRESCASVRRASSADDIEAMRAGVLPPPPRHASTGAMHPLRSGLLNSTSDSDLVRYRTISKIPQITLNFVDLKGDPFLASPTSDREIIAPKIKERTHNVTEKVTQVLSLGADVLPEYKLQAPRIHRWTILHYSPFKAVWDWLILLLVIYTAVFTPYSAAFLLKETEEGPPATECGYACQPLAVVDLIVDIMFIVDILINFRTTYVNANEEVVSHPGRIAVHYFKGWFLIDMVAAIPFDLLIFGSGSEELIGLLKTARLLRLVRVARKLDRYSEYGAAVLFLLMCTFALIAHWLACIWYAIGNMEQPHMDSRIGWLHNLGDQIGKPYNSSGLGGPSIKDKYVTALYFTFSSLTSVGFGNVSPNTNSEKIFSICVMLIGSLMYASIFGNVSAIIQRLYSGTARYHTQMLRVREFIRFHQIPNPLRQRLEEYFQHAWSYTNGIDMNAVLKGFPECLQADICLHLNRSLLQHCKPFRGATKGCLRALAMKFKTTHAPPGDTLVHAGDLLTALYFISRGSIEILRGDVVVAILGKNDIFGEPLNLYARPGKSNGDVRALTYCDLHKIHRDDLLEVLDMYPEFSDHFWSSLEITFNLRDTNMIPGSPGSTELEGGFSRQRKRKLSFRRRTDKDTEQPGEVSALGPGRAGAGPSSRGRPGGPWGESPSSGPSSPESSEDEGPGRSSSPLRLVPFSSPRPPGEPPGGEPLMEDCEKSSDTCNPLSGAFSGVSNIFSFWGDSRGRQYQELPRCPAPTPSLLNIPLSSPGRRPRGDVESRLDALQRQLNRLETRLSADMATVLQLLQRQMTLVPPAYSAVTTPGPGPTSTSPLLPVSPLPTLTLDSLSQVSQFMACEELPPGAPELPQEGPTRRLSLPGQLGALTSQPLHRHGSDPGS

[32] = Half life in rat at 15 mg/kg, po; type: ADME, organism-based; settings: in vivo
[33] = Oral bioavailability in rat at 15 mg/kg; type: ADME, organism-based; settings: in vivo

Row | Structure (SMILES) | IC50 [1] [nM] | Stability [2] | IC50 [3] [nM] | Stability [4] | Stability [5] | Activity [6] [%] | MSD [7] [days] | also measured
1 | CS(=O)(=O)c1ccc(-c2cnn3ccc(-c4cccc(C(F)(F)F)c4)nc23)cc1 | 48 | Stable | 43 | Stable | Stable |  |  | 
2 | CS(=O)(=O)c1ccc(-c2cnc3ccc(-c4cccc(C(F)(F)F)c4)nn23)cc1 | 60 | Stable | 46 | Stable | Stable | 99.8 | >30 | Activity [8]: 70%; MSD [9]: 7 days; Activity [10]: <40%; Activity [11]: Active; MSD [12]: 4 days
3 | C[C@H]1[C@H](OC(=O)CCC(=O)O)O[C@@H]2O[C@@]3(C)CC[C@H]4[C@H](C)CC[C@@H]1[C@@]24OO3 [ARTESUNATE] | 3 |  | 4 |  |  |  |  | MSD [13]: 10 days; Activity [14]: 99%; ED90 [15]: 11.1 mg/kg
4 | CS(=O)(=O)c1ccc(-c2cnn3c2NC(c2cccc(S(=O)(=O)C4CC4)c2)CC3)cc1 (stereo unspecified) | 44 | Stable | 46 | Stable | Stable | 78 | 7 | solubility [16]: soluble; selectivity ratio [17]: > 1000; concentration at 1 h [18]: 456 nM; selectivity ratio [19]: > 1000; selectivity ratio [20]: > 1000; concentration at 4 h [21]: 177 nM; Drug uptake [22]: BLD; selectivity ratio [23]: > 1000
5 | CS(=O)(=O)c1ccc(-c2cnn3ccc(-c4cccc(C(F)(F)F)c4)cc23)cc1 | 98 | Stable |  | Stable | Stable |  |  | 
6 | CS(=O)(=O)c1ccc(-c2cnc3ccc(-c4cccc(S(=O)(=O)C5CC5)c4)cn23)cc1 | 46 | Stable | 38 | Stable | Stable | 99.5 | 10 | selectivity ratio [17]: 700; half-life [24]: 3.9 h; Vd [25]: 2.3 L/kg; selectivity ratio [19]: 700; selectivity ratio [20]: 700; half-life [26]: 3 h; bioavailability [27]: 51%; clearance [28]: 8.7 mL/min/kg; selectivity ratio [23]: 700
7 | CS(=O)(=O)c1ccc(-c2cnn3ccc(-c4cccc(S(=O)(=O)C5CC5)c4)nc23)cc1 | 0.42 | Stable | 0.37 | Stable | Stable | 86 | 7 | IC50 [29]: 0.61 nM; half-life [24]: 7.8 h; Vd [25]: 0.3 L/kg; concentration at 1 h [18]: 169 nM; half-life [26]: 2.8 h; bioavailability [27]: 1%; concentration at 4 h [21]: 145 nM; concentration at 24 h [30]: < 10 nM; clearance [28]: 1.1 mL/min/kg
8 | C[S+]([O-])c1ccc(-c2cnc3ccc(-c4cccc(S(=O)(=O)C5CC5)c4)nn23)cc1 (stereo unspecified) |  | Stable |  | Stable | Stable | 99.8 | >30 | Activity [8]: 99.6%; MSD [9]: 8 days; Activity [10]: 98%; Activity [11]: Active; MSD [12]: 7 days
9 | CS(=O)(=O)c1ccc(-c2nnc3ccc(-c4cccc(S(C)(=O)=O)c4)nn23)cc1 | > 2340 |  |  |  |  |  |  | 
10 | CS(=O)(=O)c1ccc(-c2nnc3ccc(-c4cccc(S(C)(=O)=O)c4)cn23)cc1 | > 1000 |  | > 1000 |  |  |  |  | 
11 | CS(=O)(=O)c1ccc(-c2nnc3ccc(-c4cccc(C(F)(F)F)c4)cn23)cc1 | > 1000 |  | > 1000 |  |  |  |  | 
12 | CS(=O)(=O)c1ccc(-c2cnc3ccc(-c4cccc(S(C)(=O)=O)c4)cn23)cc1 | 150 | Stable | 113 | Stable | Stable |  |  | IC50 [31]: 4800 nM
13 | O[C@@H](c1cc(C(F)(F)F)nc2c(C(F)(F)F)cccc12)[C@H]1CCCCN1 (relative stereo) [(S,R)-MEFLOQUINE] |  |  |  |  |  |  |  | MSD [13]: 29 days; Activity [14]: 99.9%; ED90 [15]: 7.7 mg/kg
14 | CS(=O)(=O)c1ccc(-c2cnc3cnc(-c4cccc(S(C)(=O)=O)c4)cn23)cc1 | 877 | Stable |  | Stable | Stable |  |  | solubility [16]: soluble
15 | CS(=O)(=O)c1ccc(-c2cnn3ccc(-c4cccc(S(C)(=O)=O)c4)cc23)cc1 | 8 | Stable |  | Stable | Stable | 60 | 4 | half-life [32]: 2.6 h; selectivity ratio [17]: > 1000; bioavailability [33]: 1%; IC50 [29]: 6.6 nM; Vd [25]: 4.8 L/kg; IC50 [31]: > 33000 nM; concentration at 1 h [18]: 7600 nM; selectivity ratio [19]: > 1000; selectivity ratio [20]: > 1000; half-life [26]: 4.1 h; concentration at 4 h [21]: 486 nM; concentration at 24 h [30]: 290 nM; clearance [28]: 13.9 mL/min/kg; selectivity ratio [23]: > 1000
16 | CS(=O)(=O)c1ccc(-c2cnc3ccc(-c4cccc(S(C)(=O)=O)c4)nn23)cc1 |  | Stable |  | Stable | Stable | 99.8 | 7 | selectivity ratio [17]: > 1000; IC50 [29]: 4.1 nM; IC50 [31]: 900 nM; selectivity ratio [19]: > 1000; selectivity ratio [20]: > 1000; selectivity ratio [23]: > 1000
17 | CCc1nc(N)nc(N)c1-c1ccc(Cl)cc1 [PYRIMETHAMINE] |  |  |  |  |  |  |  | ED90 [15]: 0.9 mg/kg
18 | CS(=O)(=O)c1ccc(-c2cnn3c2NC(c2cccc(C(F)(F)F)c2)CC3)cc1 (stereo unspecified) | < 100 |  |  |  |  |  |  | 
19 | CS(=O)(=O)c1ccc(-c2cnc3ncc(-c4cccc(S(C)(=O)=O)c4)cn23)cc1 | > 1000 |  | > 1000 |  |  |  |  | 
20 | CCN(CC)CCCC(C)Nc1ccnc2cc(Cl)ccc12 (stereo unspecified) [CHLOROQUINE] |  |  |  |  |  |  |  | ED90 [15]: 4.3 mg/kg
21 | CS(=O)(=O)c1ccc(-c2cnn3ccc(-c4cccc(S(C)(=O)=O)c4)nc23)cc1 | 2.6 | Stable | 2.2 | Stable | Stable |  |  | 
22 | CS(=O)(=O)c1ccc(-c2cnc3ccc(-c4cccc(S(=O)(=O)C5CC5)c4)nn23)cc1 |  | Stable |  | Stable | Stable |  |  | 
